Laboratory results published in ChEMBL document CHEMBL4177580, “New 5-HT1A, 5HT2A and 5HT2C receptor ligands containing a picolinic nucleus: Synthesis, in vitro and in vivo pharmacological evaluation” (Bioorg Med Chem, 2017).
Activity calls are given as the source filed them.

How the values were obtained:
Mus musculus [1] = test: Toxicity in Swiss albino mouse assessed as reduction in spontaneous locomotor activity at 30 mg/kg, ip dosed 60 mins before test and measured after 30 mins; assay type: organism-based; details: in vivo, 0.5 h
Outline: (§1)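 Spontaneous locomotion: mice dosed i.p. 60 min before being placed individually in an actometer for 30 min. Distance travelled read at 6 and 30 min. Cages cleaned with 70% ethanol between animals. One-way ANOVA with Dunnett's; mean ± SEM of one experiment.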

Mus musculus [2] = test: Toxicity in Swiss albino mouse assessed as reduction in spontaneous locomotor activity at 30 mg/kg, ip dosed 60 mins before test and measured after 6 mins; assay type: organism-based; details: in vivo, 0.1 h; outline: as §1
Mus musculus [3] = test: Antidepressant-like activity in Swiss albino mouse assessed as reduction in immobility time at 1.875 mg/kg, ip dosed 1 hr before test by forced swimming test; assay type: functional, organism-based
Outline: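 Male Swiss albino mice (18–24 g), compound i.p. in 0.1% DMSO/0.5% methylcellulose 1 h pre-test. Porsolt swim: cylinder 25 cm high, 10 cm diameter, 10 cm water at 23–25°C, 6 min session; immobility scored over last 4 min. Blind observer; one-way ANOVA with Dunnett's; mean ± SEM.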

Mus musculus [4] = test: Toxicity in Swiss albino mouse assessed as reduction in spontaneous locomotor activity at 15 mg/kg, ip dosed 60 mins before test and measured after 30 mins; assay type: organism-based; details: in vivo, 0.5 h; outline: as §1
Mus musculus [5] = test: Induction of hypothermia in Swiss albino mouse assessed as reduction in body temperature at 15 mg/kg, ip measured after 120 mins post dose; assay type: functional, organism-based
Outline: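 Normothermic male Swiss mice; rectal thermistor readings over 180 min. Baseline is the mean of readings 60 and 30 min before dosing; readings at 30, 60, 90, 120 min post-injection; Δt = tf − ti. Test compounds i.p. (DMSO/methylcellulose); 8-OH-DPAT (5 mg/kg) and WAY 100635 (0.1 mg/kg) s.c. in water. Two-way ANOVA, Bonferroni.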

Mus musculus [6] = test: Toxicity in Swiss albino mouse assessed as reduction in spontaneous locomotor activity at 1.875 mg/kg, ip dosed 60 mins before test; assay type: organism-based; details: in vivo, 1 h; outline: as §1
Mus musculus [7] = test: Toxicity in Swiss albino mouse assessed as reduction in spontaneous locomotor activity at 60 mg/kg, ip dosed 60 mins before test and measured after 6 mins; assay type: organism-based; details: in vivo, 0.1 h; outline: as §1
D(2) dopamine receptor = D(2) dopamine receptor (Homo sapiens, UniProt P14416); test: Displacement of [3H]methyl-spiperone from human recombinant dopamine D2 receptor expressed in HEK293 cells; assay type: cell-based
D(2) dopamine receptor, sequence (P14416 whole entry): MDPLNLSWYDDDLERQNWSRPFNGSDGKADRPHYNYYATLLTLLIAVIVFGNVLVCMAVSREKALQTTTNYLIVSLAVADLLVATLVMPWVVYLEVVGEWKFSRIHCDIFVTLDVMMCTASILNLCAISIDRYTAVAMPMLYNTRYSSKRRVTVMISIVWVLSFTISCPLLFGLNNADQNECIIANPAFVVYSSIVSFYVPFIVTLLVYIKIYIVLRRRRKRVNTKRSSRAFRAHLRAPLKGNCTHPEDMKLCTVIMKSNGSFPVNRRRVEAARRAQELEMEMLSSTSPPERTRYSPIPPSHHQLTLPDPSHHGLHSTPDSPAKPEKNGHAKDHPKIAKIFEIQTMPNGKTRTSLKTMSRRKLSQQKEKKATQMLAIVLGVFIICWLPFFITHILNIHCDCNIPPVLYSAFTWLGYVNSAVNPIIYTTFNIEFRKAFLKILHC

Mus musculus [8] = test: Toxicity in Swiss albino mouse assessed as reduction in spontaneous locomotor activity at 60 mg/kg, ip dosed 60 mins before test and measured after 30 mins; assay type: organism-based; details: in vivo, 0.5 h; outline: as §1
Mus musculus [9] = test: Toxicity in Swiss albino mouse assessed as induction of impairment of motor coordination by measuring reduction in time spent on rota-rod at 60 mg/kg, ip dosed 60 mins before test by rotarod test; assay type: organism-based; details: in vivo, 1 h
Outline: (§2)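 Rotarod in male Swiss mice, i.p. dosing 60 min pre-test: impairment is inability to stay 1 min on a rod turning at 18 rpm, after 3 days of daily training. Mean ± SEM of 2 independent experiments; one-way ANOVA with Dunnett's.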

[10] = target: T1, Adrenergic receptor alpha-1 (Rattus norvegicus, UniProt P15823+P23944+P43140); test: Displacement of [3H]prazosin from adrenergic alpha1 receptor in rat cerebral cortex
T1 sequence (P15823 whole entry): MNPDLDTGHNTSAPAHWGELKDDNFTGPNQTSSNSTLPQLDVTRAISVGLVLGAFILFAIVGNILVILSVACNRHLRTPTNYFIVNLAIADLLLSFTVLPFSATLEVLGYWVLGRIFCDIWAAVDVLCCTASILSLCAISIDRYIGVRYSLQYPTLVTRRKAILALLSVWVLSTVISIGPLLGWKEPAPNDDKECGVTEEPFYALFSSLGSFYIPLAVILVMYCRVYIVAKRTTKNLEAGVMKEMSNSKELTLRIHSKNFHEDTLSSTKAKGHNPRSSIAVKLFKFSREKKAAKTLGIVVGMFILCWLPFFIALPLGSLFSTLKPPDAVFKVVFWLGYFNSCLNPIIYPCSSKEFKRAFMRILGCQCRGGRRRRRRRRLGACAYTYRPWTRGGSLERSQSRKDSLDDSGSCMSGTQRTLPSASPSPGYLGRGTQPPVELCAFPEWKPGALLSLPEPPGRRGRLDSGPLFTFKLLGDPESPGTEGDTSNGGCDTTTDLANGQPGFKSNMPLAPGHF
T1 sequence (P23944 whole entry): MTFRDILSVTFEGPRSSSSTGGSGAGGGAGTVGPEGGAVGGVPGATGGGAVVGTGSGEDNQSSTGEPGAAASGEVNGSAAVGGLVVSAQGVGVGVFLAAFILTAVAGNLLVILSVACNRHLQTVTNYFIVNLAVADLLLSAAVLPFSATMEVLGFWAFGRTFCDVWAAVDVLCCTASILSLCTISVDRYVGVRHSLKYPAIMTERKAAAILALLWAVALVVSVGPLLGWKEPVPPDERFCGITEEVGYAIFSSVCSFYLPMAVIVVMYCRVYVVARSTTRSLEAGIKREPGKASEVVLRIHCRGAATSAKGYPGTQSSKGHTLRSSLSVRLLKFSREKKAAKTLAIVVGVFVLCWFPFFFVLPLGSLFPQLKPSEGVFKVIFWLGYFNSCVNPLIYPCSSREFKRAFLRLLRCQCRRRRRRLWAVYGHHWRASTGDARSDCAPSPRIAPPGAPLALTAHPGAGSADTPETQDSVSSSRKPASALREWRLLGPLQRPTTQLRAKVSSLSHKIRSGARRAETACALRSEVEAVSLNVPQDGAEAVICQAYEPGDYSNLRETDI
T1 sequence (P43140 whole entry): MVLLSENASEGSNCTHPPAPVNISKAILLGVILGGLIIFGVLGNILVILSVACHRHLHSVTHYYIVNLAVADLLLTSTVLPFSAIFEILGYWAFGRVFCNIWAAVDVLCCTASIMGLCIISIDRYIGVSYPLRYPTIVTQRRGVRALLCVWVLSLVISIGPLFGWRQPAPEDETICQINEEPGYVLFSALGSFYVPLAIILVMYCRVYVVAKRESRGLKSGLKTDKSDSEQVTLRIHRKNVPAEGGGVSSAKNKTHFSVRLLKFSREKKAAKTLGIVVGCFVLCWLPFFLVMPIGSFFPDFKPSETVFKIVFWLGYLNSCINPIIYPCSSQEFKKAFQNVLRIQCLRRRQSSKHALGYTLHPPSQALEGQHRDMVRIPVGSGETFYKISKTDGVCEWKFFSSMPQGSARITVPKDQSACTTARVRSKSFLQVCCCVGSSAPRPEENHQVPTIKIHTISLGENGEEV

Mus musculus [11] = test: Toxicity in Swiss albino mouse assessed as effect on motor coordination at 1.875 to 7.5 mg/kg, ip dosed 60 mins before test by Chimney test; assay type: organism-based; details: in vivo, 1 h, in the assay text read “3.75 to 60 mg/kg” for “1.875 to 7.5 mg/kg”
Outline: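 Chimney test in male Swiss mice after i.p. dosing 60 min earlier: impairment defined as failure to climb backwards up a tube (3 cm inner diameter, 25 cm long) within 60 s. Animals pre-trained once daily for 3 days. One-way ANOVA with Dunnett's.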

Mus musculus [12] = test: Anxiolytic-like activity in Swiss albino mouse assessed as increase in time spent in open arms at 1.875 to 7.5 mg/kg measured for 5 mins test period by elevated plus maze test; assay type: functional, organism-based
Mus musculus [13] = test: Toxicity in Swiss albino mouse assessed as induction of impairment of motor coordination by measuring reduction in time spent on rota-rod at 30 mg/kg, ip dosed 60 mins before test by rotarod test; assay type: organism-based; details: in vivo, 1 h; outline: as §2

With `O=C(NCCN1CCN(c2ccc(Cl)cc2)CC1)c1ccccn1` the Activity (Mus musculus [1]) was “Toxic”, the Activity (Mus musculus [2]) was “Toxic” and the Activity (Mus musculus [3]) was “Active”. For the same compound, the Activity (Mus musculus [4]) was “Toxic”, the Activity (Mus musculus [5]) was “Active” and the Activity (Mus musculus [6]) was “Non-Toxic”. The Activity (Mus musculus [7]) was “Toxic”, the Ki (D(2) dopamine receptor) was 2300 nM and the Activity (Mus musculus [8]) was “Toxic”. For the same compound, the Activity (Mus musculus [9]) was “Toxic”, the Ki [10] was 76 nM and the Activity (Mus musculus [11]) was “Non-Toxic”. For the same compound, the Activity (Mus musculus [12]) was “Active” and the Activity (Mus musculus [13]) was “Toxic”.
